Series [1] in a line: In vitro plasma protein binding in dog at 5 ug/ml by ultrafiltration method. In kind it is ADME, cell-free, Canis lupus familiaris. The settings on record: read-out: PPB (converted). An outline of the steps: (§1)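 [14C]M-III in saline was added to rat or dog plasma at final 0.5, 5 and 50 µg/ml. Plasma was ultrafiltered by centrifugation at 1500g and 37°C for 10 min, and 14C was measured in plasma and filtrate. Mean ± S.D., n = 3.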

A short description of series [2]: In vitro plasma protein binding in rat at 5 ug/ml by ultrafiltration method. The settings on record: read-out: PPB (converted). In kind it is ADME, cell-free. An outline of the steps:
as §1

Series [3] is described as follows: Unbound fraction in Crj:CD(SD)IGS rat plasma at 0.125 mg/hr, iv administered as continuous infusion by ultrafiltration method. In kind it is ADME, organism-based. In outline: (§2)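 Rats received a continuous iv infusion of [14C]M-III at 0.125 mg/rat/h, with probenecid co-infused at 16, 31 or 62 mg/h/kg or vehicle alone, for 5 h. Arterial plasma was sampled during infusion. CLtot = infusion rate / steady-state plasma M-III (120–180 min). Unbound fraction was measured by ultrafiltration of 5-h plasma (10,000 MWCO, 1500g, 37°C, 10 min). CLint = CLtot / unbound ratio.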

Series [4] can be described thus: Ratio of drug level in kidney to plasma in Crj:CD(SD)IGS rat at 0.25 mg/hr, iv administered as continuous infusion by HPLC-based liquid scintillation counting analysis. In kind it is ADME, organism-based. An outline of the steps: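 Rats received [14C]M-III in saline by continuous jugular-vein infusion for 4 h (0.5 mg/rat/h per methods; 0.25 mg/h in legend), then aortic blood and kidneys were collected. Dogs received a 0.5 mg/kg iv bolus, with blood and kidneys (cortex and medulla separated) collected at 24 h. 14C was measured in tissue homogenates and plasma as a tissue/plasma ratio. Rat n = 3, dog n = 2.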

Series [5] is described as follows: Drug excretion in Crj:CD(SD)IGS rat urine assessed as excretion ratio of [14C] at 0.5 mg/kg, iv administered as bolus dose measured from 0 to 24 hrs by HPLC-based liquid scintillation counting analysis. In kind it is ADME, organism-based. Details: dose 0.5 mg/kg, route intravenous. The note with it: in vivo. In outline: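 Male rats in metabolic cages with urine/feces separator, or beagle dogs, after a 0.5 mg/kg iv bolus of [14C]M-III in saline. Radioactivity in urine and feces collected 0–24 h (rats) or 0–168 h (dogs) was counted and expressed as percent of dose. Mean ± S.D., n = 3.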

Series [6] in a line: Renal clearance in Beagle dog at 0.5 mg/kg, iv administered as bolus dose measured from 0 to 168 hrs by HPLC-based liquid scintillation counting analysis. In kind it is ADME, organism-based, Canis lupus familiaris, Kidney. The arrangement: dose 0.5 mg/kg, route intravenous. The note with it: in vivo. An outline of the steps: (§3)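 After a 0.5 mg/kg iv bolus of [14C]M-III, urine was collected 0–24 h (rat) or 0–168 h (dog) and injected directly onto HPLC with fraction collection and scintillation counting. M-III in urine was derived from the urinary 14C excretion ratio and the [14C]M-III composition. CLrenal = urinary M-III amount / AUC0–24 h (rat) or AUC0–168 h (dog). Unbound CLrenal = CLrenal / free fraction.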

The nature of series [7]: In vivo plasma protein binding in Crj:CD(SD)IGS rat at 0.125 mg/hr, iv administered as continuous infusion by ultrafiltration method in presence of 16 mg/hr/kg probenecid. In kind it is ADME, organism-based. The settings on record: with probenecid 16 mg/hr/kg, read-out: PPB (converted). An outline of the steps:
as §2

A short description of series [8]: In vivo plasma protein binding in Beagle dog at 0.5 mg/kg, iv administered as bolus dose by ultrafiltration method. In kind it is ADME, organism-based, Canis lupus familiaris. Details: dose 0.5 mg/kg, route intravenous. The settings on record: read-out: PPB (converted). An outline of the steps: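 Plasma was taken from beagle dogs 24 h after a 0.5 mg/kg iv bolus of [14C]M-III (cephalic vein). Binding was determined by ultrafiltration (1500g, 37°C, 10 min), with 14C measured in plasma and filtrate.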

Series [9] in a line: Drug uptake in Crj:CD(SD)IGS rat plasma at 0.5 mg/kg, iv administered as bolus dose after 5 mins by HPLC-based liquid scintillation counting analysis. In kind it is ADME, organism-based. Details: dose 0.5 mg/kg, route intravenous. An outline of the steps: (§4)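 [14C]M-III in saline given as a single iv bolus at 0.5 mg/kg to male rats (tail-vein blood, 5 min–24 h) or male beagle dogs (cephalic-vein blood, 5 min–168 h). Heparinized plasma counted for radioactivity; M-III quantified by HPLC with fraction collection and liquid scintillation counting. C5 min read directly; terminal t1/2 by linear regression, kel = ln2/t1/2, Vd = dose/back-extrapolated C0, CLtot = dose/AUCinf. Mean ± S.D., n = 3.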

Series [10] is described as follows: In vivo plasma protein binding in Crj:CD(SD)IGS rat at 0.125 mg/hr, iv administered as continuous infusion by ultrafiltration method. In kind it is ADME, organism-based. The settings on record: read-out: PPB (converted). In outline:
as §2

A short description of series [11]: Total body clearance in Crj:CD(SD)IGS rat at 0.5 mg/kg, iv administered as bolus dose by HPLC-based liquid scintillation counting analysis. The arrangement: dose 0.5 mg/kg, route intravenous. In kind it is ADME, organism-based. The settings on record: in vivo. An outline of the steps: as §4
Series [12] can be described thus: Drug recovery in Beagle dog urine at 0.5 mg/kg, iv administered as bolus dose measured from 0 to 168 hrs by HPLC-based liquid scintillation counting analysis. In kind it is ADME, organism-based, Canis lupus familiaris. Details: dose 0.5 mg/kg, route intravenous. The settings on record: read-out: Drug recovery. An outline of the steps:
as §3

Series [13] can be described thus: In vitro plasma protein binding in dog at 50 ug/ml by ultrafiltration method. In kind it is ADME, cell-free, Canis lupus familiaris. The note with it: read-out: PPB (converted). An outline of the steps:
as §1

The source of these data is ChEMBL document CHEMBL3526115, “Differences in the pharmacokinetics of 4-amino-3-chlorophenyl hydrogen sulfate, a metabolite of resatorvid, in rats and dogs” (Drug Metab Dispos, 2012).

By Kp is commonly meant tissue or fluid exposure divided by exposure in the circulation. In general, clearance refers to a measure of how efficiently the substance is removed, as volume per time. Higher therefore signals efficient removal. For the compound `N[14c]1[14cH][14cH][14c](OS(=O)(=O)O)[14cH][14c]1Cl`, the results for the fraction unbound at 5 ug/ml in series [1] and in series [2] were 0.087 and 0.078, respectively. Besides, the fraction unbound is 0.088 in series [3], 0.078 in [7], 0.08 in series [8] and 0.088 in series [10]. Moreover, in series [4], the partition ratio (Kp) amounted to 3.5. For the same compound, the Drug excretion in series [5] was determined as 84.7%. The same compound had a CL renal in [6] of 0.00468 mL/min/kg. In series [9], this compound gave a concentration at 5 min of 2290 ng/mL. The same compound gave a clearance in series [11] of 10.5 mL/min/kg. In addition, the dose excreted in [12] worked out at 19.5%. Further, the fraction unbound at 50 ug/ml in series [13] was 0.154.
